Measurements: ChEMBL document CHEMBL1158061, “Alkaloids from Gelsemium elegans” (J Nat Prod, 2006)

What was measured:
Assay type in all cases: functional, cell-based
[1] = tested on: P388; experiment: Cytotoxicity against mouse P388 cells by MTT method
Outline: (§1)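 MTT assay on P388 (murine leukemia) and HL-60 (human leukemia) cells, run by standard protocol with pseudolaric acid B as positive control. Values are reported as IC50 in molar units.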

[2] = tested on: HL-60; experiment: Cytotoxicity against human HL-60 cells by MTT method; outline: as §1
[3] = tested on: A549; experiment: Cytotoxicity against human A549 cells by SRB method
Outline: (§2)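 SRB assay on A-549 (human lung adenocarcinoma) and BEL-7402 (human hepatocellular carcinoma) cells, run by standard protocol with pseudolaric acid B as positive control. Values are reported as IC50 in molar units.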

[4] = tested on: Bel-7402; experiment: Cytotoxicity against human Bel-7402 cells by SRB method; outline: as §2

Row | Structure (SMILES) | IC50 [1] [µM] | IC50 [2] [µM] | IC50 [3] [µM] | IC50 [4] [µM]
1 | CON1C(=O)[C@@]2(C[C@@H]3N=C([C@@H](C)C[C@H]4C(=O)OC[C@H]5[C@@H]4[C@@H](O)C[C@@H]5C)[C@@H]4[C@@H](O)[C@H]2OC[C@@H]43)c2ccccc21 | > 10 | > 10 | > 10 | > 10
2 | CON1C(=O)[C@@]2(C[C@@H]3N=C([C@H](C)C[C@@H]4C(=O)O[C@H]5C[C@H](C)[C@@H](CO)[C@H]54)[C@@H]4[C@@H](O)[C@H]2OC[C@@H]43)c2ccccc21 | > 10 | > 10 | > 10 | > 10
3 | CCN(CC)C[C@@H]1C(=O)O[C@H]2C[C@H](C)[C@@H](CO)[C@H]21 [GELSEBAMINE] |  |  | 0.634 | 
4 | C=C[C@@]12CN(C)C3C1[C@@]1(C(=O)N(C[C@@H]4C(=O)O[C@H]5C[C@H](C)[C@@H](CO)[C@H]54)c4ccccc41)[C@H]1C[C@@H]2[C@@H]3CO1 [GELSEBANINE] | > 10 | > 10 | > 10 | > 10
